Laboratory results taken from ChEMBL document CHEMBL5357024, “MDM2 Antagonist Idasanutlin Reduces HDAC1/2 Abundance and Corepressor Partners but Not HDAC3” (ACS Med Chem Lett, 2024).

Target: T1, Paired amphipathic helix protein Sin3a (Homo sapiens) (UniProt Q96ST3)
T1 sequence (whole entry): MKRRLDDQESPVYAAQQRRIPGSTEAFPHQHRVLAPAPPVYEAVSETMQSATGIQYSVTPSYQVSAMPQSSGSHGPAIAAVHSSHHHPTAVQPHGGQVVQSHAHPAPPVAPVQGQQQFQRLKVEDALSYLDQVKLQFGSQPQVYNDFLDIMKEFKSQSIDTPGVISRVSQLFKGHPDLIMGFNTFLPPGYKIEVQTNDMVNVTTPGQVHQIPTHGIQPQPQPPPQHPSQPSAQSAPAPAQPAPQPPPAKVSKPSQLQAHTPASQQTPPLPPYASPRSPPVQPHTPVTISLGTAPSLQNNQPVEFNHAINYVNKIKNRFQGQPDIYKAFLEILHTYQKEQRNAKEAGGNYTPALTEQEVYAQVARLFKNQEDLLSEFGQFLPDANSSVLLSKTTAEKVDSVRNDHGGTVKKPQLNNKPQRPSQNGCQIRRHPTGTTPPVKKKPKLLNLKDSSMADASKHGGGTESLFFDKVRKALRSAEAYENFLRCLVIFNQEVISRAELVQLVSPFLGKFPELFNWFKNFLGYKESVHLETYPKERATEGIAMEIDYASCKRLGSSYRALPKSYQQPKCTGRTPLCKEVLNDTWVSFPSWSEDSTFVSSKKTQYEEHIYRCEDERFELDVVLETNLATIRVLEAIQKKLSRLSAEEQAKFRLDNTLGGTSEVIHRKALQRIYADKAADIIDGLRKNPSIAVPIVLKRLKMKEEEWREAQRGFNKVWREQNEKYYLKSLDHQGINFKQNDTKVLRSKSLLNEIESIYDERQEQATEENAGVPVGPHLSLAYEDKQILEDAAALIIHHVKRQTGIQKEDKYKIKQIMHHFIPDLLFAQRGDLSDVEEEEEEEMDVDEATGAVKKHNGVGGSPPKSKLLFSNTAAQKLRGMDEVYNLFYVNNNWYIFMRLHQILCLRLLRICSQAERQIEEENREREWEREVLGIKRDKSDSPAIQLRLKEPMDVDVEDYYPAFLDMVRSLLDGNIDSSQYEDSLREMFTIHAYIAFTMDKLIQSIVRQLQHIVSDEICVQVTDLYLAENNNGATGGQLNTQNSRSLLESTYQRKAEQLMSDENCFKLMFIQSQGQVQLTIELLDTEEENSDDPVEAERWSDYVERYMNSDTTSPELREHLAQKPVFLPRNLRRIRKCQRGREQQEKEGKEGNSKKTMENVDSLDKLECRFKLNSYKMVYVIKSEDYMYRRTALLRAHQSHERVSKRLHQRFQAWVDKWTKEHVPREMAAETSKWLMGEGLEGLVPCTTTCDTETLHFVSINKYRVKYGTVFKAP
Assay: Induction of SIN3A degradation in human HCT-116 cells assessed as reduction in SIN3A abundance by measuring remaining activity at 0.025 uM measured after 24 hrs by Western blot analysis (reference value: 100%)
Assay type: cell-based
In short: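 HCT116 cells seeded in six-well plates for 24 h, then exposed 24 h to compound (0.01–10 μM) or DMSO in fresh medium. Lysis in Tris-HCl/NaCl/NP-40/Triton X-100 with protease inhibitor. Bradford-normalised 30 μg protein per lane. Quantitative Western blot used specific HDAC1, HDAC2, HDAC3, LSD1 or Sin3a antibodies with IRDye secondaries. Abundance compared with DMSO, n = 2 replicates.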

Activity: 100%
SMILES: COc1cc(C(=O)NCCOCCOCCOCCOCCC(=O)Nc2ccc(C(=O)Nc3ccccc3N)cc2)ccc1NC(=O)[C@@H]1N[C@@H](CC(C)(C)C)[C@](C#N)(c2ccc(Cl)cc2F)[C@H]1c1cccc(Cl)c1F
